E coli WT exp – E. coli BW25113 growth inhibition, expanded screen; OD600 absorbance; growth inhibition, % at 100 µM; 0.15% of 98,000 active;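 active = growth inhibition above about 50% at one test dose, limit read from the data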;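 also: growth measured after 20 h incubation at 37 °C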
tolC growth inh – blocks growth of E. coli BW25113 tolC mutant; OD615; growth inhibition, % at 10 µM (by protocol); 2.2% of 65,000 active;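 active = growth inhibition at or above a cutoff equal to the mean over every tested compound plus 3 SD, cut at about 60% in these data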;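 also: growth measured after 20 h incubation at 37 °C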
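Test system: tolC-deleted E. coli BW25113 | Medium: LB with kanamycin 50 µg/mL | Compound dosing: Single concentration, 10 µM final per compound | Schedule: 37 °C, 20 h exposure | Measured by: OD at 615 nm | Evaluation: Percent growth inhibition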
CYP2C9 inhib – inhibitors of human CYP2C9; P11712; CYP2C9 Supersomes, luciferin-H conversion, luminescence; inhibition, % at 5 µM; 20% of 96,000 active; AID 777;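 active = blocking of liver enzyme CYP2C9 beyond about 50% at 5 µM, limit read from the data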
Target sequence (P11712 whole entry, looked up): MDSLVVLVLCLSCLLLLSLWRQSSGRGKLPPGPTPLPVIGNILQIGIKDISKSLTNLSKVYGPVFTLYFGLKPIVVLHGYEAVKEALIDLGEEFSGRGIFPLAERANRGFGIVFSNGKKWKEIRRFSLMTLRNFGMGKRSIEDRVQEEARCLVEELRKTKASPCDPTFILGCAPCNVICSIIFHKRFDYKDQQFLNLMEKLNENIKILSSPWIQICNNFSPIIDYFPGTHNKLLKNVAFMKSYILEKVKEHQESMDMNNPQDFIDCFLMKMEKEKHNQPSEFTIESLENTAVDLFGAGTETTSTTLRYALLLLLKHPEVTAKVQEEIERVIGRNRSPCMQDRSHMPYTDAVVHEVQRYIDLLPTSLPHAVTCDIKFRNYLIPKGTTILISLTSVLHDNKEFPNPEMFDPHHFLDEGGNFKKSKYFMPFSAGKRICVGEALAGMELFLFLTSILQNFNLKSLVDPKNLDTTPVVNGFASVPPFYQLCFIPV
CYP2C9 activ – activators of human CYP2C9; P11712; recombinant CYP2C9, luciferin-H conversion, luminescence; active compounds read high; factor 1 = untreated enzyme, 0 = blocked; activation factor at 5 µM; 1.4% of 96,000 active; AID 1024;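 active = activation factor of 2 or more for CYP2C9 at a 5 µM dose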;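 also: 0 = sulfaphenazole-blocked wells and 1 = vehicle-only wells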
CYP2C19 activ – cytochrome P450 2C19 (human) activation; P33261; recombinant CYP2C19, luciferin-H EGE luminescence; active compounds read high; 0 = fully inhibited enzyme, 1 = untreated enzyme; activation factor at 5 µM; 96,000 tested, under 10 active; AID 1025;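 active = activation factor of at least 2 at 5 µM in the primary screen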;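 also: 0 = wells with 2.5 mM tranylcypromine and 1 = vehicle-only wells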
CYP2C19 inhib – blocks human cytochrome P450 2C19; CYP2C19 Supersomes, luciferin-H EGE luminescence, 30 min; inhibition, % at 5 µM; 21% of 96,000 active; AID 778;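 active = CYP2C19 inhibition above a set limit at 5 µM in the primary screen, cut at about 50% in these data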;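 also: plate controls were negative control wells for no effect and 2.5 mM tranylcypromine positive control for full effect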
* = called active by the depositor; nt = not tested or not shown. Compounds with a hit are over-represented: about 29% of the library has one in this group of screens.

SMILES	E coli WT exp	tolC growth inh	CYP2C9 inhib	CYP2C9 activ	CYP2C19 activ	CYP2C19 inhib
O=C(CN1C(=O)c2cccc3cccc(c23)C1=O)N1CCCCCC1	-1	nt	-4	1	1.1	-9
CC(=O)N1C2CCCCC2S[C@H]2CCCCC21 (stereo partly specified)	-1	4	31	0.7	1	0
NS(=O)(=O)c1cc(C(=O)N2CCc3ccccc32)c(Cl)cc1Cl	5	nt	32	0.7	1	4
C=C(C)c1cccc(C(C)(C)NC(=O)N2CCN(CC(N)=O)CC2)c1	-1	-3	1	1	1.1	-11
O=C(CCNS(=O)(=O)c1cccs1)NCc1ccccc1	10	nt	23	0.8	0.2	83*
CCCc1cc(=O)[nH]c(SCc2nc3ccccc3s2)n1	1	nt	39	0.6	0.6	44
COc1ccccc1-n1cnnc1SCC(=O)N1CCN(S(=O)(=O)c2ccccc2)CC1	-4	2	3	1	0.4	60*
CCOC(=O)N1CCN(C(=O)CSCc2nc(-c3ccccc3F)oc2C)CC1	1	-1	32	0.7	0.6	38
CCCCCCc1nnc(N)s1	11	nt	28	0.7	0.7	25
Cc1nn2c(-c3ccc(Cl)cc3Cl)nnc2s1	0	-1	13	0.9	0.5	52*
Cc1csc(NC(=O)C2CCCN2C(=O)Oc2ccccc2)n1 (stereo unspecified)	0	-19	6	0.9	0.9	12
O=C(Nc1ccccc1)c1cc(N2CCOCC2)nc2ccccc12	-9	7	51*	0.5	0.8	20
COc1ccc(Cn2nnnc2CN2CCc3ccccc3C2)cc1	1	nt	64*	0.4	0.1	88*
Cc1ccc(Oc2c(C=O)c3ccccc3n2C)cc1	7	nt	-3	1	0.3	68*
CCNC(=O)c1sc(-c2ccccc2)nc1C	9	-9	-10	1.1	0.4	56*
OCc1nn2c(c1Br)NC(c1ccccc1)CC2C(F)(F)F (stereo unspecified)	-2	-2	74*	0.3	0.3	71*
Cc1ccc(C)c(OCC(=O)Nc2nonc2NC(=O)COc2cc(C)ccc2C)c1	-11	0	77*	0.2	0.8	15
COc1ccc(CNC(=O)Cn2cc([N+](=O)[O-])nc2C)cc1	9	nt	-21	1.2	1.2	-15
Cc1cc(Br)c(S(=O)(=O)NCCN2CCOCC2)cc1C	11	-9	-14	1.1	0.6	41
O=S(=O)(c1ccc(Cl)s1)N1CCCc2cccc(O)c21	8	nt	15	0.9	0.3	72*
O=C(c1ccncc1)N1CCN(C(=O)c2cccs2)CC1	-1	-24	34	0.7	0.3	72*
Cc1cncn1CCc1nc2c3ccccc3nc(=S)n2[nH]1	nt	-10	nt	nt	nt	nt
CCOC(=O)c1nnn(-c2nonc2N)c1COc1c(C=O)cccc1OC	-7	nt	71*	0.3	0.9	14
C=CCn1c(CCNC(=O)c2ccccc2F)nnc1SCc1nc2ccccc2c(=O)[nH]1	-1	nt	32	0.7	1	1
Cc1ccc(C(C#N)c2ccc(C(=O)c3ccc(F)cc3)cc2)cc1 (stereo unspecified)	-17	nt	60*	0.4	0.5	46
SMILES	E coli WT exp	tolC growth inh	CYP2C9 inhib	CYP2C9 activ	CYP2C19 activ	CYP2C19 inhib
CCc1ccccc1NS(=O)(=O)c1ccc2[nH]cc(C(=O)NCc3ccco3)c(=O)c2c1	1	100*	nt	nt	nt	nt
Cc1cccc(C)c1OCC(=O)Nn1c(COc2ccccc2)nc2ccccc2c1=O	-8	nt	76*	0.2	0.9	13
Cc1nc(-c2cccc(S(=O)(=O)N3CCOCC3)c2)cs1	-2	-12	66*	0.3	0.2	76*
O=[N+]([O-])c1cc(S(=O)(=O)C(F)(F)F)ccc1Sc1nc2ccccc2[nH]1	23	nt	76*	0.2	0.1	90*
O=S1(=O)CCN2C=C(Br)C=C(Br)C2=N1	0	-11	-2	1	1	3
O=C(C1CC(=O)N(c2ccccc2)C1)N1CCN(C2=NS(=O)(=O)c3ccccc32)CC1 (stereo unspecified)	-1	-12	18	0.8	0.8	18
CC(C)CCOc1ccc(C(=O)O)cc1	-16	-12	83*	0.2	0.2	83*
COc1cccc(C(=O)NCCn2ccc3ccccc32)c1	5	12	33	0.7	0.2	79*
O=C(NC1CCCC1)C(c1ccsc1)N(Cc1ccco1)C(=O)Cc1cccs1 (stereo unspecified)	-2	13	9	0.9	0.7	28
CN1C(=O)CC(N2CCN(CC(=O)N3CCCC3)CC2)C1=O (stereo unspecified)	-5	-22	-2	1	1	0
CCCOc1ccc(C(=O)N2CCN(c3ccc(N)cc3Cl)CC2)cc1	1	12	80*	0.2	0.2	84*
COc1cccc(NC(=O)CSc2nnc(-c3ccoc3C)n2-c2ccccc2)c1	-20	nt	59*	0.4	0.7	33
Fc1ccc(/C=C2\CCCC3=C2Nc2ncnn2C3c2ccc(F)cc2)cc1 (stereo unspecified)	-8	nt	15	0.9	0.9	6
COCCn1c(SCC(N)=O)nc2c(c1=O)SC(C)C2 (stereo unspecified)	6	-3	nt	nt	nt	nt
Cc1ccnc(NC(=O)COC(=O)C2COc3ccccc3O2)n1 (stereo unspecified)	-2	-7	5	0.9	1	3
CCc1nc(SCC(=O)N2CCN(C(=O)c3ccco3)CC2)c2c3c(sc2n1)CCCC3	3	46	59*	0.4	0.9	11
CCCc1cc(=O)[nH]c(SCC(=O)CSc2nc(CCC)cc(=O)[nH]2)n1	7	-4	70*	0.3	0.9	11
CCCOc1ccc(N2CC(C(=O)Nc3ccccc3F)CC2=O)cc1 (stereo unspecified)	-16	9	41	0.6	1	3
COc1ccccc1C(=O)NCCn1ccc2ccccc21	5	4	-5	1.1	0.1	88*
O=Cc1ccc(N2CCCCCC2)cc1	-1	nt	30	0.7	0.1	89*
Cc1ccc(CNC(=O)[C@@H]2CCC(=O)N2Cc2ccco2)cc1	-1	nt	4	1	0.7	32
CCOc1ccc(NC(=O)CN(C)CC(=O)Nc2ccccc2C#N)cc1OCC	4	-1	11	0.9	0.8	16
CCc1cc2c(=O)n(C(C)C(=O)OC3CCCCC3)cnc2s1 (stereo unspecified)	1	39	31	0.7	1	0

Screening data from PubChem BioAssay.
